Data reported in ChEMBL document CHEMBL2074208, “P-glycoprotein inhibition by glibenclamide and related compounds” (Pflugers Arch, 1999).
Values belong to the compound of their own block, whether it stands above or below them.

Tests used:
[1] = biological target: T1, ATP-dependent translocase ABCB1 (Homo sapiens, UniProt P08183); assay: TP_TRANSPORTER: increase in Colchicine intracellular accumulation (Colchicine: 0.0175 uM, Glibenclamide: 100 uM) in CEM/VBL600 cells; assay type: functional, cell-based; conditions: cem/vbl600, 100 µM
T1 sequence (P08183 whole entry): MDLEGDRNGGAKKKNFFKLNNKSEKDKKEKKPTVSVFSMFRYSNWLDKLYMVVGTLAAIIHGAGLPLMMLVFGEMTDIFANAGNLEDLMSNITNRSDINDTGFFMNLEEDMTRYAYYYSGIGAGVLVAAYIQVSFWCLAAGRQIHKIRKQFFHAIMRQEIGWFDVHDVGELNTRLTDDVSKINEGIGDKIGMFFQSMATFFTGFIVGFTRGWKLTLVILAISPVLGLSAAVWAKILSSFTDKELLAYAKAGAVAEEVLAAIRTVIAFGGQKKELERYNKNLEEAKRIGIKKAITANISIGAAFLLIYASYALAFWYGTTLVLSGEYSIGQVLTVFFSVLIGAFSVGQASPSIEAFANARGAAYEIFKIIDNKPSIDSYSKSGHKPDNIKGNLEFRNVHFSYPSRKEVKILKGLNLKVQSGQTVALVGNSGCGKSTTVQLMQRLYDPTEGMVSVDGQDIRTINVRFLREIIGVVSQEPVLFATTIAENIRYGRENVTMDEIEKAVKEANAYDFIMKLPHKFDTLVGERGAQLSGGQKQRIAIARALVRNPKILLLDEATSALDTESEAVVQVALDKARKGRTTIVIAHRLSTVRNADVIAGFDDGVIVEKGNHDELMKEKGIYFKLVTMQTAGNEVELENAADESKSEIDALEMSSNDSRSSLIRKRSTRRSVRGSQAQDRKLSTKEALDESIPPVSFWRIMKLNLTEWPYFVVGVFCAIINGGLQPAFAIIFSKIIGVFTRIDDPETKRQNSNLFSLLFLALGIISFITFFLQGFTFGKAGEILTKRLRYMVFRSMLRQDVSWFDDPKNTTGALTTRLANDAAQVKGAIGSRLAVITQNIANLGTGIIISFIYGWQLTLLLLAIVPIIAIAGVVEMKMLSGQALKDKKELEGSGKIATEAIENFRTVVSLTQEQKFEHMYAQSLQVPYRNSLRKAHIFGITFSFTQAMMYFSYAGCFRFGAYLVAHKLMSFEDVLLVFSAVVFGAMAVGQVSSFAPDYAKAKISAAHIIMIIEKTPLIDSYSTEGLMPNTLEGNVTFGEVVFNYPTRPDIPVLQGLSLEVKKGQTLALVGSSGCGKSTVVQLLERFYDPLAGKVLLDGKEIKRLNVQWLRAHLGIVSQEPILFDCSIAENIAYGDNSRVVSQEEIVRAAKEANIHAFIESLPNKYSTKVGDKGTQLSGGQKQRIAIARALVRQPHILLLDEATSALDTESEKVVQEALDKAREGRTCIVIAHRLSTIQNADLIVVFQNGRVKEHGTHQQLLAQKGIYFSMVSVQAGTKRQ
Outline: (§1)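 1.5×10⁶ viable cells were preincubated 10 min at 37 °C with inhibitor or 0.1% DMSO. [³H]colchicine (final 1.25 µCi/ml; 17.5 nM) was added for 60 min at 37 °C. Cells were pelleted at 4 °C, washed ice-cold and counted by scintillation. Uptake is given as % of the no-inhibitor control; n≥3.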

[2] = biological target: Multidrug resistance protein 1a (Rattus norvegicus) (UniProt Q6PSM0); assay: TP_TRANSPORTER: increase in Colchicine intracellular accumulation (Colchicine: 0.035 uM, Glibenclamide: 100 uM) in CC531mdr+ cells; assay type: functional, cell-based
Chain of Multidrug resistance protein 1a (Rattus norvegicus) (Q6PSM0 as listed by the source): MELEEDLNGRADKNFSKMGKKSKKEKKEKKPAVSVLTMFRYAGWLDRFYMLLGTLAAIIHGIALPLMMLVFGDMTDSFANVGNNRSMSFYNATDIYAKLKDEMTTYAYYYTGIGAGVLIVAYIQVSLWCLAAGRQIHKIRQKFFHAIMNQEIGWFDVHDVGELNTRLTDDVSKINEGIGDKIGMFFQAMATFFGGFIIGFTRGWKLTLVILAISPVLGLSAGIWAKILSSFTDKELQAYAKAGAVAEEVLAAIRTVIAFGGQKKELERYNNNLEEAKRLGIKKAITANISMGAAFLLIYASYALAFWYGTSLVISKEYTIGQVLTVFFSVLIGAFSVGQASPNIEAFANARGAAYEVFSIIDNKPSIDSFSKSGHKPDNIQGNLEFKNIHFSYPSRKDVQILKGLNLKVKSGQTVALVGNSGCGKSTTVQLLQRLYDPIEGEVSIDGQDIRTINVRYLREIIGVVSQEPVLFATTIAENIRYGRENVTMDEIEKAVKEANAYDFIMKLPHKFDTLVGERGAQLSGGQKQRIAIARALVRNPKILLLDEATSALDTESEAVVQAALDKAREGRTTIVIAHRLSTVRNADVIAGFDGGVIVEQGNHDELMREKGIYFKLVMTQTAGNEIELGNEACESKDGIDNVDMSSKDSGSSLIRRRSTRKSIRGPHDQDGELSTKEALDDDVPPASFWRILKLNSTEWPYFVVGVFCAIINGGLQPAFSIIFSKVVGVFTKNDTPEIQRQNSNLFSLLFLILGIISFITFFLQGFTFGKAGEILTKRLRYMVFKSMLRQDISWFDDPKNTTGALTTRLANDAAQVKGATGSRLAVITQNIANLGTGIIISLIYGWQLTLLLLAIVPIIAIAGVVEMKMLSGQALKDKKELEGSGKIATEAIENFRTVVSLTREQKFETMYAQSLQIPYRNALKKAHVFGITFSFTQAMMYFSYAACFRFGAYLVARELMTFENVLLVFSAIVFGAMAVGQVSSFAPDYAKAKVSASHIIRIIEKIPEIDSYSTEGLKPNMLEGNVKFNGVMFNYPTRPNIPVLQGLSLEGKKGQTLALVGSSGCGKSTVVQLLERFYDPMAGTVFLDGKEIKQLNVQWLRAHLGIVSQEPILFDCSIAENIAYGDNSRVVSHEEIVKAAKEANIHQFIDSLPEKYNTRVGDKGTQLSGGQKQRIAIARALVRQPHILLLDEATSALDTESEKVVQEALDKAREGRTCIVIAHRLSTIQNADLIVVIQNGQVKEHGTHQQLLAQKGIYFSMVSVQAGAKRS
Outline: (§2)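 CC531mdr+ monolayers were grown to confluence and kept colchicine-free for ≥12 h. They were preincubated 10 min at 37 °C in buffer A (pH 7.4) with inhibitor or 0.1% DMSO, then incubated 60 min in buffer A with [³H]colchicine (2.5 µCi/ml; 35 nM colchicine) plus the same additions. After an ice-cold wash, radioactivity was extracted with 0.1 N HNO₃ and counted. Accumulation is given as % of the no-inhibitor control; n≥3.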

[3] = biological target: Multidrug resistance protein 1a (Rattus norvegicus) (UniProt Q6PSM0); assay: TP_TRANSPORTER: increase in Glibenclamide intracellular accumulation (Glibenclamide: 0.0525 uM, Vinblastine: 100 uM) in CC531mdr+ cells; assay type: functional, cell-based
Outline: (§3)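 Confluent CC531mdr+ monolayers, held colchicine-free ≥12 h, were preincubated 10 min at 37 °C in buffer A with inhibitor or 0.1% DMSO. They were then exposed 60 min to [³H]glibenclamide (2.5 µCi/ml; 52.5 nM glibenclamide) with inhibitor. After an ice-cold buffer wash, acid extraction (0.1 N HNO₃) and scintillation counting, uptake was expressed as % of the inhibitor-free control; n≥3.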

[4] = biological target: Multidrug resistance protein 1a (Rattus norvegicus) (UniProt Q6PSM0); assay: TP_TRANSPORTER: increase in Colchicine intracellular accumulation (Colchicine: 0.035 uM, Vinblastine: 100 uM) in CC531mdr+ cells; assay type: functional, cell-based; outline: as §2
[5] = biological target: T1, ATP-dependent translocase ABCB1; assay: TP_TRANSPORTER: increase in Colchicine intracellular accumulation (Colchicine: 0.0175 uM, Vinblastine: 100 uM) in CEM/VBL600 cells; assay type: functional, cell-based; conditions: cem/vbl600, 100 µM; outline: as §1
[6] = biological target: T1, ATP-dependent translocase ABCB1; assay: TP_TRANSPORTER: inhibition of Azidopine photoaffinity labelling (Azidopine: 0.16 uM, BM-223: 100 uM) in membranes from CEM/VBL600 cells; conditions: cem/vbl600, 100 µM
[7] = biological target: T1, ATP-dependent translocase ABCB1; assay: TP_TRANSPORTER: increase in Colchicine intracellular accumulation (Colchicine: 0.0175 uM, BM-223: 100 uM) in CEM/VBL600 cells; assay type: functional, cell-based; conditions: cem/vbl600, 100 µM; outline: as §1
[8] = biological target: Multidrug resistance protein 1a (Rattus norvegicus) (UniProt Q6PSM0); assay: TP_TRANSPORTER: increase in Glibenclamide intracellular accumulation (Glibenclamide: 0.0525 uM, BM-223: 100 uM) in CC531mdr+ cells; assay type: functional, cell-based; outline: as §3
[9] = biological target: Multidrug resistance protein 1a (Rattus norvegicus) (UniProt Q6PSM0); assay: TP_TRANSPORTER: increase in Colchicine intracellular accumulation (Colchicine: 0.035 uM, BM-223: 100 uM) in CC531mdr+ cells; assay type: functional, cell-based; outline: as §2
[10] = biological target: T1, ATP-dependent translocase ABCB1; assay: TP_TRANSPORTER: inhibition of Azidopine photoaffinity labelling (Azidopine: 0.16 uM, BM-208: 100 uM) in membranes from CEM/VBL600 cells; conditions: cem/vbl600, 100 µM
[11] = biological target: T1, ATP-dependent translocase ABCB1; assay: TP_TRANSPORTER: increase in Colchicine intracellular accumulation (Colchicine: 0.0175 uM, BM-208: 100 uM) in CEM/VBL600 cells; assay type: functional, cell-based; conditions: cem/vbl600, 100 µM; outline: as §1
[12] = biological target: Multidrug resistance protein 1a (Rattus norvegicus) (UniProt Q6PSM0); assay: TP_TRANSPORTER: increase in Colchicine intracellular accumulation (Colchicine: 0.035 uM, BM-208: 100 uM) in CC531mdr+ cells; assay type: functional, cell-based; outline: as §2
[13] = biological target: Multidrug resistance protein 1a (Rattus norvegicus) (UniProt Q6PSM0); assay: TP_TRANSPORTER: increase in Glibenclamide intracellular accumulation (Glibenclamide: 0.0525 uM, BM-208: 100 uM) in CC531mdr+ cells; assay type: functional, cell-based; outline: as §3

Activity [3]: inhibitor [+]
SMILES: COc1ccc(CCN(C)CCCC(C#N)(c2ccc(OC)c(OC)c2)C(C)C)cc1OC (centres undefined)

Activity [6]: inhibitor [+] | Activity [7]: inhibitor [+] | Activity [8]: inhibitor [+] | Activity [9]: inhibitor [+]
SMILES: COc1ccc(Cl)cc1C(=O)NCCc1ccc(S(=O)(=O)N/C(=N/C#N)NC2CCC(C)CC2)cc1 (centres undefined)

Second part, the compound before the results:

SMILES: COc1ccc(Cl)cc1C(=O)NCCc1ccc(S(=O)(=O)NC(=O)NC2CCCCC2)cc1 [GLYBURIDE]
Activity [1]: inhibitor [+] | Activity [2]: inhibitor [+]

SMILES: CC[C@]1(O)C[C@@H]2CN(CCc3c([nH]c4ccccc34)[C@@](C(=O)OC)(c3cc4c(cc3OC)N(C)[C@H]3[C@@](O)(C(=O)OC)[C@H](OC(C)=O)[C@]5(CC)C=CCN6CC[C@]43[C@@H]65)C2)C1 [VINBLASTINE]
Activity [3]: inhibitor [+] | Activity [4]: inhibitor [+] | Activity [5]: inhibitor [+]

SMILES: COc1ccc(Cl)cc1C(=O)NCCc1ccc(S(=O)(=O)N/C(=N/C#N)NC2CCCCC2)cc1
Activity [10]: inhibitor [+] | Activity [11]: inhibitor [+] | Activity [12]: inhibitor [+] | Activity [13]: inhibitor [+]
